Here are results for 5 molecules from paper PMC5707466 (Chemical Science, 2015).

Where two headings read alike, the source gives them in different places. Where no end group is shown, it is not given here. [ ]: non-standard residue; d: D form. AzaTyr = not defined here

Data set [1] is described as follows: Theoretical effective diffusion through microporous membrane. The conditions noted are these: 200 nm membrane pore radius. The procedure, abridged: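 This is a calculation, not a measurement: Deff/D0 through the membrane was computed with the Renkin equation from hydrodynamic radius (RH) and pore radius (RP), with a membrane pore diameter of 0.4 μm. Theoretical effective diffusion times assumed continuous stirring of the chambers.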

A short description of data set [2]: SPR monitoring of sucrose diffusion/equilibration in dialysis chamber. Conditions: for t eff unstirred (experimental): passive mixing, fit of SPR data with eqn (2); for experimental effective diffusion time: unstirred. Format: physicochemical. The procedure, abridged: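 The dialysis chamber was a PDMS spacer (150 μm–1.0 mm) on the gold prism, filled with PBS and topped by a 0.4 μm-pore membrane. The sensor carried a 3-MPA-LHDLHD-OH monolayer. Sucrose was injected into the reservoir, and the SPR response was followed in the sensing chamber. Neither chamber was stirred, so mixing was by diffusion only. Effective diffusion time was fitted with c = ceq(1 – e^(–t/teff)).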

A short description of data set [3]: SPR calibration with sucrose solutions. Format: physicochemical. The conditions noted are these: absence of the microporous membrane; calibration slope. An outline of the steps: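 The SPR instrument was calibrated without the microporous membrane by successive injections of sucrose solutions with refractive indices from 1.33772 to 1.35589. Sensitivity is the response per refractive index unit (nm/RIU).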

For data set [4] the following is noted: with microporous membrane.
Data set [5] deals with T1, CD36 (Homo sapiens, UniProt P16671). Put plainly: CD36 SPR biosensor with dialysis chamber. It counts as binding. The conditions noted are these: for SPR signal change: 10 μM peptide, buffer (PBS), CD36 sensor. The procedure, abridged:
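Hexahistidine-tagged CD36 was captured by Cu2+ chelation on a 3-MPA-LHDLHD-OH monolayer. The monolayer was self-assembled overnight, then NTA-coupled via EDC/NHS. A PDMS spacer was filled with PBS and capped with a 0.4 μm-pore membrane. Peptide in PBS, untreated serum or whole blood was injected into the reservoir for 90 min per concentration. Triplicates ran in separate sensing chambers, with blank serum/blood in the reference channel and background subtracted.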
In general terms: SPR reads the build-up and loss of mass on a sensor chip optically.

The target in data set [6] is T1, CD36. The data set is described as follows: CD36 SPR biosensor without dialysis chamber. It counts as binding. The conditions noted are these: matrix not stated.
The target of data set [7] is T1, CD36. Conditions: saline solution (stated for DBG178); CD36 SPR biosensor; cited from earlier work.
Data set [8] addresses hexahistidine-tagged type B scavenger receptor CD36 (cluster of differentiation 36) (UniProt P16671). Put plainly: SPR.
Data set [9] has the same target. The data set is described as follows: SPR. This is another data set of the same source.
Data set [10] has the same target. Put plainly: SPR. This is another data set of the same source.

Chain of hexahistidine-tagged type B scavenger receptor CD36 (cluster of differentiation 36) (P16671 whole entry): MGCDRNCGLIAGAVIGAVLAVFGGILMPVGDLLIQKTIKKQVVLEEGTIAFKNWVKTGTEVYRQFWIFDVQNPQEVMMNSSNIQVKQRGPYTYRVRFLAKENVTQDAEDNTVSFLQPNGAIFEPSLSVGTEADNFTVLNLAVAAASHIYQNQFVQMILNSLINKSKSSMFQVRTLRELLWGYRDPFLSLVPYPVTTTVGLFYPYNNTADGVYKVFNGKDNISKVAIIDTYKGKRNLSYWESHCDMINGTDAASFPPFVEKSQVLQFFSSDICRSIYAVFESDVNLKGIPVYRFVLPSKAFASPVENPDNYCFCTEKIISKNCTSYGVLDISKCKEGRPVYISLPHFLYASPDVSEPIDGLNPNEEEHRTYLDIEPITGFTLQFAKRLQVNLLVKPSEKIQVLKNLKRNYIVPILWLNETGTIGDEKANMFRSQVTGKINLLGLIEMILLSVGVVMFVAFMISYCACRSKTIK
T1 sequence (P16671 whole entry): as above

In data set [1], `OC[C@H]1O[C@@](CO)(O[C@H]2O[C@H](CO)[C@@H](O)[C@H](O)[C@H]2O)[C@@H](O)[C@@H]1O` [Sucrose, sucrose] yielded an RH/RP of 0.00235. The “t eff unstirred (experimental)” value in [2] (spacer 0.15 mm) is 5529 s; in data set [2] (spacer 0.30 mm), 9892 s; in [2] (spacer 0.60 mm), 26 590 s; in [2] (spacer 1.00 mm), 55 687 s. In addition, the “experimental effective diffusion time” value in data set [2] (spacer 1 mm (1000 μm), b26 prints unit as hours) is recorded as 15.5 h; in [2] (spacer 150 μm) it was 1.5 h. The “increase in equilibration time of the sensing chamber in absence of mixing” value in data set [2] (spacer 150 μm, unstirred experimental vs stirred theoretical) is given as 300 fold. The “SPR sensitivity without microporous membrane” value in data set [3] is 2221 nm/RIU.

Take “BSA: bovine serum albumin (BSA) (MW = 66.4 kDa)”: the “diffusion time required to observe a significant SPR response / large shift” value in [4] was approximately 8 h.

What is called Kd is a measure of binding affinity in units of concentration. In turn, “His-D-Trp-Ala-AzaTyr-D-Phe-Lys-NH2 [DBG178]” gave an SPR response at CD36 [5] (7.5 μM, human serum, dialysis chamber, 90 min, reference-subtracted, triplicate) of 0.49 ± 0.02 nm. The SPR signal change at CD36 [5] (dialysis chamber) amounted to 0.28 ± 0.11 nm. For the same molecule, at CD36 [5] (dialysis chamber, saline/PBS, 90 min per concentration), the “concentrations that could not be detected” value is reported as “below 5 μM”. Moreover, at CD36 [5] (highest concentration), the “difference in SPR response with vs without dialysis chamber” value is on record as 12%. On CD36 [5] (highest concentration, matrix not stated), the “SPR response with the microdialysis chamber” value is 0.78 nm. Besides, at CD36 [5] (human serum vs PBS, same concentration range, Fig. 3), the “calibration curve signal in human serum (in words)” value was “increased in signal compared to PBS”. Further, the “SPR response at nanomolar concentrations” value at CD36 [5] (nanomolar range, dialysis chamber) is “below the detection limit of the SPR sensor”. For the same molecule, the “analysis time sufficient to reach equilibrium of the SPR sensor” value on CD36 [5] (whole blood, dialysis chamber, Fig. SI4) was found to be 90 min. Further, at CD36 [5] (whole human blood, 5, 7.5 and 10 μM, vs human serum, Fig. 3), the “SPR response in whole blood (in words)” value is recorded as “in great agreement with human serum”. For the same molecule, the “SPR response without the dialysis chamber” value at CD36 [6] (8.75 μM, no dialysis chamber) amounted to 0.71 ± 0.10 nm. For the same molecule, the “SPR response without the microporous membrane” value at CD36 [6] (highest concentration) came to 0.89 nm. For the same molecule, the Kd at CD36 [7] was 5 µM.

On to “His-D-Trp-AzaLeu-Trp-D-Phe-Ala-NH2 [CP-2B(i), reference compound]”, for which the SPR signal change entry on CD36 [5] (dialysis chamber) is listed as “–0.073 ± 0.030 nm”. Also, the Kd on CD36 [7] is 31 µM.

On to H[dW]A[AzaTyr][dF]K-NH2 (reading uncertain; also: printed as His-D-Trp-Ala-AzaTyr-D-Phe-Lys-NH2) [DBG178 (His-D-Trp-Ala-AzaTyr-D-Phe-Lys-NH2)], for which the SPR response at the highest concentration in [8] came to 0.78 nm. In data set [9], this molecule returned an SPR response at 7.5 uM of 0.46 nm. In data set [10], this molecule yielded an equilibrium dissociation constant (Kd) of 17 µM, an SPR response at 7.5 uM of 0.49 nm, an SPR response at 8.75 uM of 0.71 nm and an SPR response at the highest concentration of 0.89 nm. Moreover, the SPR signal change at 10 uM in [10] is 0.28 nm.
